From ChEMBL document CHEMBL3994579, “Synthesis and antibacterial activity of novel 3-O-descladinosylazithromycin derivatives” (2017) come the findings set out here.

Each structure is given as a SMILES string. Values after ≈ are worked out from the molar mass of the structure shown.

What all share (type): functional
Assay [1] deals with Staphylococcus aureus. Put plainly: Antibacterial activity against erythromycin-susceptible Staphylococcus aureus ATCC 25923 by broth microdilution method. Put shortly: (§1)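 MICs were determined in vitro by broth microdilution following the NCCL-recommended method. Azithromycin and clarithromycin were run alongside as reference antibiotics on the same strain panel.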
The test system of a further assay is Escherichia coli. Put plainly: Antibacterial activity against penicillin-susceptible Escherichia coli ATCC 25922 by broth microdilution method. The procedure, abridged: as §1
For orientation: Dilution methods test growth across graded concentrations, often in twofold steps.

Assay [2] has as its system Streptococcus pyogenes. Put plainly: Antibacterial activity against erythromycin-susceptible Streptococcus pyogenes clinical isolate by broth microdilution method. Put shortly:
as §1

A further assay concerns Pseudomonas aeruginosa. Put plainly: Antibacterial activity against penicillin-susceptible Pseudomonas aeruginosa ATCC 27853 by broth microdilution method. Put shortly: as §1
A further assay relates to Bacillus subtilis. Put plainly: Antibacterial activity against erythromycin/penicillin-susceptible Bacillus subtilis ATCC 9372 by broth microdilution method. The procedure, abridged:
as §1

Assay [3] has as its system Staphylococcus epidermidis. Nature of the assay: Antibacterial activity against penicillin-resistant Staphylococcus epidermidis clinical isolate by broth microdilution method. The procedure, abridged:
(§2)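 Broth microdilution per NCCL recommendation, read as minimal inhibitory concentration, run alongside azithromycin and clarithromycin references. Strains: S. pneumoniae B1 (erythromycin-resistant, ermB), A22072 (erythromycin-resistant, mefA), AB11 (erythromycin-resistant, erm and mef); S. aureus ATCC29213 ([…]); S. epidermidis clinical isolate (penicillin-resistant, not characterized).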

Assay [4] deals with Staphylococcus aureus. Put plainly: Antibacterial activity against […] Staphylococcus aureus ATCC 29213 by broth microdilution method. Put shortly:
as §2

Assay [5] deals with Streptococcus pneumoniae. Put plainly: Antibacterial activity against erythromycin-resistant Streptococcus pneumoniae B1 expressing ermB gene by broth microdilution method. The procedure, abridged:
as §2

Assay [6] relates to Streptococcus pneumoniae. Nature of the assay: Antibacterial activity against erythromycin-resistant Streptococcus pneumoniae A22072 expressing mefA gene by broth microdilution method. The procedure, abridged: as §2
Assay [7] relates to Streptococcus pneumoniae. Put plainly: Antibacterial activity against erythromycin-resistant Streptococcus pneumoniae AB11 expressing ermB/mefA genes by broth microdilution method. Put shortly: as §2
Assay [8] has as its system Streptococcus pyogenes. Nature of the assay: Antibacterial activity against erythromycin-resistant Streptococcus pyogenes R1 clinical isolate by broth microdilution method.

On to `CC[C@H]1OC(=O)[C@H](C)[C@@H](OC(=O)Nc2cccc(F)c2)[C@H](C)[C@@H](O[C@@H]2O[C@H](C)C[C@H](N(C)C)[C@H]2O)[C@](C)(O)C[C@@H](C)CN(C)[C@H](C)[C@H]2OC(=O)O[C@@]21C`, for which the MIC – broadly, the smallest concentration in the dilution series that meets the test's criterion for growth inhibition – in the assay with Staphylococcus aureus [1] amounted to 32 mg/L (≈ 42.4 µM); in the assay with Escherichia coli, 128 mg/L (≈ 170 µM); in the assay on Streptococcus pyogenes [2] it was 2 mg/L (≈ 2.65 µM); in the assay on Pseudomonas aeruginosa, 128 mg/L (≈ 170 µM); in the assay with Bacillus subtilis, 128 mg/L (≈ 170 µM); in assay [3], 64 mg/L (≈ 84.9 µM). The MIC is 128 mg/L (≈ 170 µM) against Staphylococcus aureus [4]; 64 mg/L (≈ 84.9 µM) against Streptococcus pneumoniae [5]; 16 mg/L (≈ 21.2 µM) in the assay on Streptococcus pneumoniae [6]; 32 mg/L (≈ 42.4 µM) against Streptococcus pneumoniae [7]; 128 mg/L (≈ 170 µM) against Streptococcus pyogenes [8].

For `CC[C@H]1OC(=O)[C@H](C)[C@@H](OC(=O)N(C)c2ccccc2)[C@H](C)[C@@H](O[C@@H]2O[C@H](C)C[C@H](N(C)C)[C@H]2O)[C@](C)(O)C[C@@H](C)CN(C)[C@H](C)[C@H]2OC(=O)O[C@@]21C`, the MIC came to 4 mg/L (≈ 5.33 µM) against Staphylococcus aureus [1]; 64 mg/L (≈ 85.3 µM) in the assay with Escherichia coli; 0.125 mg/L (≈ 0.167 µM) in the assay with Streptococcus pyogenes [2]; 64 mg/L (≈ 85.3 µM) with Pseudomonas aeruginosa; 4 mg/L (≈ 5.33 µM) with Bacillus subtilis; 8 mg/L (≈ 10.7 µM) in assay [3]. For the same compound, the MIC worked out at 64 mg/L (≈ 85.3 µM) with Staphylococcus aureus [4]; 64 mg/L (≈ 85.3 µM) in the assay on Streptococcus pneumoniae [5]; 2 mg/L (≈ 2.67 µM) against Streptococcus pneumoniae [6]; 4 mg/L (≈ 5.33 µM) with Streptococcus pneumoniae [7]; 64 mg/L (≈ 85.3 µM) against Streptococcus pyogenes [8].

Regarding `CC[C@H]1OC(=O)[C@H](C)[C@@H](OC(=O)Nc2ccc(C(F)(F)F)cc2)[C@H](C)[C@@H](O[C@@H]2O[C@H](C)C[C@H](N(C)C)[C@H]2O)[C@](C)(O)C[C@@H](C)CN(C)[C@H](C)[C@H]2OC(=O)O[C@@]21C`, the MIC in the assay with Staphylococcus aureus [1] is 16 mg/L (≈ 19.9 µM); with Escherichia coli, 128 mg/L (≈ 159 µM); with Streptococcus pyogenes [2] it was 1 mg/L (≈ 1.24 µM); in the assay on Pseudomonas aeruginosa, 128 mg/L (≈ 159 µM); against Bacillus subtilis it was 32 mg/L (≈ 39.8 µM); in assay [3], 0.25 mg/L (≈ 0.311 µM). In addition, the MIC against Staphylococcus aureus [4] turned out to be 128 mg/L (≈ 159 µM); in the assay on Streptococcus pneumoniae [5], 32 mg/L (≈ 39.8 µM); against Streptococcus pneumoniae [6], 4 mg/L (≈ 4.98 µM); against Streptococcus pneumoniae [7], 4 mg/L (≈ 4.98 µM); with Streptococcus pyogenes [8] it was 64 mg/L (≈ 79.6 µM).

With `CC[C@H]1OC(=O)[C@H](C)[C@@H](OC(=O)Nc2cccc(OC)c2)[C@H](C)[C@@H](O[C@@H]2O[C@H](C)C[C@H](N(C)C)[C@H]2O)[C@](C)(O)C[C@@H](C)CN(C)[C@H](C)[C@H]2OC(=O)O[C@@]21C`, the MIC was found to be 16 mg/L (≈ 20.9 µM) with Staphylococcus aureus [1]; 64 mg/L (≈ 83.6 µM) against Escherichia coli; 2 mg/L (≈ 2.61 µM) in the assay on Streptococcus pyogenes [2]; 64 mg/L (≈ 83.6 µM) in the assay with Pseudomonas aeruginosa; 16 mg/L (≈ 20.9 µM) against Bacillus subtilis; 32 mg/L (≈ 41.8 µM) in assay [3]. The MIC is 64 mg/L (≈ 83.6 µM) in the assay with Staphylococcus aureus [4]; 64 mg/L (≈ 83.6 µM) against Streptococcus pneumoniae [5]; 16 mg/L (≈ 20.9 µM) in the assay with Streptococcus pneumoniae [6]; 16 mg/L (≈ 20.9 µM) in the assay on Streptococcus pneumoniae [7]; 64 mg/L (≈ 83.6 µM) against Streptococcus pyogenes [8].

With `CC[C@H]1OC(=O)[C@H](C)[C@@H](OC(=O)Nc2ccccc2Cl)[C@H](C)[C@@H](O[C@@H]2O[C@H](C)C[C@H](N(C)C)[C@H]2O)[C@](C)(O)C[C@@H](C)CN(C)[C@H](C)[C@H]2OC(=O)O[C@@]21C`, the MIC came to 8 mg/L (≈ 10.4 µM) with Staphylococcus aureus [1]; 128 mg/L (≈ 166 µM) with Escherichia coli; 0.125 mg/L (≈ 0.162 µM) in the assay on Streptococcus pyogenes [2]; 128 mg/L (≈ 166 µM) in the assay with Pseudomonas aeruginosa; 8 mg/L (≈ 10.4 µM) in the assay on Bacillus subtilis; 64 mg/L (≈ 83.1 µM) in assay [3]. For the same compound, the MIC with Staphylococcus aureus [4] came out at 64 mg/L (≈ 83.1 µM); with Streptococcus pneumoniae [5] it was 64 mg/L (≈ 83.1 µM); against Streptococcus pneumoniae [6] it was 1 mg/L (≈ 1.3 µM); with Streptococcus pneumoniae [7], 4 mg/L (≈ 5.19 µM); with Streptococcus pyogenes [8], 128 mg/L (≈ 166 µM).

Consider `CCCCCNC(=O)O[C@H]1[C@H](C)[C@@H](O[C@@H]2O[C@H](C)C[C@H](N(C)C)[C@H]2OC(C)=O)[C@](C)(O)C[C@@H](C)CN(C)[C@H](C)[C@H]2OC(=O)O[C@]2(C)[C@@H](CC)OC(=O)[C@@H]1C`, for which the MIC worked out at 32 mg/L (≈ 41.5 µM) with Staphylococcus aureus [1]; 128 mg/L (≈ 166 µM) in the assay with Escherichia coli; 4 mg/L (≈ 5.18 µM) with Streptococcus pyogenes [2]; 128 mg/L (≈ 166 µM) with Pseudomonas aeruginosa; 32 mg/L (≈ 41.5 µM) against Bacillus subtilis; 32 mg/L (≈ 41.5 µM) in assay [3]. Further, the MIC turned out to be 64 mg/L (≈ 82.9 µM) against Staphylococcus aureus [4]; 64 mg/L (≈ 82.9 µM) with Streptococcus pneumoniae [5]; 32 mg/L (≈ 41.5 µM) against Streptococcus pneumoniae [6]; 128 mg/L (≈ 166 µM) with Streptococcus pneumoniae [7]; 128 mg/L (≈ 166 µM) in the assay with Streptococcus pyogenes [8].

On to `CC[C@H]1OC(=O)[C@H](C)[C@@H](OC(=O)Nc2ccccc2F)[C@H](C)[C@@H](O[C@@H]2O[C@H](C)C[C@H](N(C)C)[C@H]2O)[C@](C)(O)C[C@@H](C)CN(C)[C@H](C)[C@H]2OC(=O)O[C@@]21C`, for which the MIC turned out to be 8 mg/L (≈ 10.6 µM) in the assay with Staphylococcus aureus [1]; 64 mg/L (≈ 84.9 µM) with Escherichia coli; 0.5 mg/L (≈ 0.663 µM) against Streptococcus pyogenes [2]; 64 mg/L (≈ 84.9 µM) in the assay on Pseudomonas aeruginosa; 32 mg/L (≈ 42.4 µM) in the assay with Bacillus subtilis; 4 mg/L (≈ 5.31 µM) in assay [3]. The MIC came to 64 mg/L (≈ 84.9 µM) in the assay on Staphylococcus aureus [4]; 64 mg/L (≈ 84.9 µM) against Streptococcus pneumoniae [5]; 16 mg/L (≈ 21.2 µM) with Streptococcus pneumoniae [6]; 16 mg/L (≈ 21.2 µM) in the assay with Streptococcus pneumoniae [7]; 64 mg/L (≈ 84.9 µM) against Streptococcus pyogenes [8].
